High-throughput results: PubChem BioAssay, several laboratories
Lipid droplet: modulators of hepatic lipid droplet formation; AML12 mouse hepatocytes, oleate lipid droplets, BODIPY imaging; inhibition, % at 6.5 µM; 0.4% of 240,000 active; AID 1656;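 active means lipid droplet intensity inhibited by at least 50%, with more than 500 cells counted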
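Test system: AML12 mouse liver cells; schedule: overnight exposure; technique: high-content imaging of BODIPY-stained droplets and DAPI nuclei; read-out: % inhibition of corrected integrated BODIPY droplet signal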
MEKK2mut PB1 HTS: signal of MEK5 binding to mutant human MEKK2 PB1 domain. bead flow cytometry, Alexa488-MEK5 binding to MEKK2 mutant. percent response, % at 10 µM. 0.35% of 290,000 active. AID 1530; in the data active means percent response above about 24%, passing the limit was not always enough
MEKK3 PB1 HTS: MEKK3-MEK5 PB1 interaction, increase or decrease. bead-based flow cytometry, Alexa488-MEK5 binding to MEKK3; actives lie on both sides; 0 = blocked by unlabeled MEK5, 100 = vehicle. binding response (% of control), % at 10 µM. 1.4% of 290,000 active. AID 1529;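 active means binding response more than 3 SD above or below the average of its plate-row segment, actives on both sides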;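 further: Alexa488 bead fluorescence after subtracting the streptavidin-only scavenger bead signal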
Target sequence (Q99759 whole entry, looked up): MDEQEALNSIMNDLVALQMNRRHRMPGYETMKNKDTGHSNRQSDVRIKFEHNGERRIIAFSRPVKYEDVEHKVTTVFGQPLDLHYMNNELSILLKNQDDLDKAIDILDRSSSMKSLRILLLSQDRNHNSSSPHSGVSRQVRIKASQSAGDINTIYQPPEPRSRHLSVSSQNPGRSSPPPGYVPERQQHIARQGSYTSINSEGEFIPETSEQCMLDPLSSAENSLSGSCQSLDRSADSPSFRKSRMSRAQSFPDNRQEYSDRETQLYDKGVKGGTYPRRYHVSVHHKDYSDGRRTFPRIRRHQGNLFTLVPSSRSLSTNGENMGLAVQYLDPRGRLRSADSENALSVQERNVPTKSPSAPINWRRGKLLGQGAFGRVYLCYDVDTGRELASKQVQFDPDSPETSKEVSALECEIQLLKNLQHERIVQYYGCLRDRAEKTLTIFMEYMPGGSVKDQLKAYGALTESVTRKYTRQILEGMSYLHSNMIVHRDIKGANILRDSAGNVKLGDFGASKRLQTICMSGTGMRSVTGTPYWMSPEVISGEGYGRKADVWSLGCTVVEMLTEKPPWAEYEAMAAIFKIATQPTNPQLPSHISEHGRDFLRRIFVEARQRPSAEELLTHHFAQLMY
MEKK2 WT-MEK5: raises or lowers MEK5 binding to wildtype human MEKK2 PB1 domain; Q9Y2U5; bead flow cytometry, Alexa488-MEK5 binding to MEKK2 WT; actives lie on both sides; binding response (% of control), % at 10 µM; 1.1% of 290,000 active; AID 1531; in the data active means binding response below about 67% or above about 130%
MEKK2wt confirm: raises or lowers MEK5 binding to wildtype human MEKK2, retest; 2.4% of 5,900 active; AID 1892; shares compounds with MEKK3 PB1 HTS; bead flow cytometry, Alexa488-MEK5 binding to MEKK2 WT; actives lie on both sides; binding response (% of control), % at 10 µM; in the data active means binding response below about 16% or above about 210%; inactive means in between
MEKK2mut confirm: signal of MEK5 binding to mutant human MEKK2, retest | 2% of 5,900 active | percent response, % at 10 µM | AID 1893 | bead flow cytometry, Alexa488-MEK5 binding to MEKK2 mutant | shares compounds with MEKK3 PB1 HTS; in the data active means percent response mostly above about 71%, no sharp cut-off; inactive means mostly below about 38%;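 further: higher means compound restores mutant binding toward wildtype level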
MEKK3-MEK5 inh: MEKK3-MEK5 PB1 inhibition, single concentration confirmation | shares compounds with MEKK3 PB1 HTS | bead flow cytometry, Alexa488-MEK5 binding to MEKK3; active compounds read low | binding response (% of control), % at 10 µM | 1.8% of 5,900 active;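 active means binding response below 72% of control, or above a set upper limit, though filed actives all read lower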;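 further: 100% = DMSO only wells and 0% = binding blocked by excess unlabeled MEK5; lower values mean stronger disruption of MEK5 binding to MEKK3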
* hit, by the source's call; / = not tested or not shown; [ ] = dose if it differs, or a comment. An excerpt weighted towards active compounds, which were near 2.6% of everything screened.

SMILES	Lipid droplet	MEKK2mut PB1 HTS	MEKK3 PB1 HTS	MEKK2 WT-MEK5	MEKK2wt confirm	MEKK2mut confirm	MEKK3-MEK5 inh
Nn1cc(-c2ccccc2)nc1SCC(=O)Nc1ccc(S(N)(=O)=O)cc1	10	5	105	105	/	/	/
COc1ccc(C[C@@H]2CN3C(=NC[C@@H]3Cc3ccc(O)cc3)N2C[C@H](C)NC(=O)CCC2CCCCC2)cc1	-14	9	1.0*[inhibitor]	135*	155	53	107
CC(Sc1nc2ccccc2[nH]1)C(=O)O (stereo not drawn)	4	2	100	100	/	/	/
CCOC(=O)c1ccc(N2CN(CC)CNC2=S)cc1	-2	1	130*	107	105	1	103
Nc1nnc(CSCc2ccc(Cl)cc2)s1	14	0	97	99	/	/	/
Nc1nonc1C(=O)NCCNCc1ccccc1OCc1ccc(F)cc1	/	17	107	153*	118	5	102
O=C(Nc1nc(-c2ccccc2)cs1)C1CCCO1 (stereo not drawn)	18	-2	97	98	/	/	/
CCCCN(CCCNC(=O)c1ccc2nc(N3CCOCC3)sc2c1)Cc1ccccc1	/	20	105	158*	167	37	109
COC(=O)c1ccc(NS(=O)(=O)N(C)C)cc1	3	3	103	101	/	/	/
Cc1cccn2c(=O)c(/C=C(\C#N)C(=O)NC3CCS(=O)(=O)C3)c(N3CCC(C)CC3)nc12 (stereo not drawn)	27	-1	131*	104	102	-1	105
COc1ccccc1C(=O)NCCSCc1c(F)cccc1Cl	-9	2	103	103	/	/	/
O=C(O)c1ccc(/C=N/NC(=O)C2CC2(c2ccccc2)c2ccccc2)cc1 (stereo not drawn)	40	5	153*	117	95	-7	98
O=C(O)CC1(CC(=O)NCc2ccc(C(F)(F)F)cc2)CCCCC1	15	23	128*	125	100	-4	101
Cc1[nH]n(-c2ccc(F)cc2)c(=O)c1C=Nc1ccc(S(=O)(=O)N(C)C)cc1	-3	13	97	11*[inhibitor]	102	6	101
CCCCCC(=O)Nc1cccc(C2=NOC3(C2)C[C@H](C(N)=O)N(C(=O)CC#N)C3)c1 (stereo partly drawn)	/	-14	1.0*[inhibitor]	1.0*[inhibitor]	99	-12	100
O=C(NC(=S)Nc1ccc2c(c1)OCCO2)c1ccccc1	/	3	106	100	/	/	/
Cc1c(C)n(C)c2ccc(C(=O)NCCc3ccco3)cc12	-6	-1	99	96	/	/	/
CCN(CCNC(=O)C1CCN(Cc2nc(-c3cccc(Cl)c3)oc2C)CC1)c1ccccc1	/	20	109	188*	138	15	101
COc1ccc(C(CNc2ccc(C(F)(F)F)cn2)N(C)C)cc1OC (stereo not drawn)	-2	-1	101	103	/	/	/
CCOCc1nnc(NC(=O)c2c(OC)cccc2OC)s1	10	15	115	137*	100	-2	103
O=C(NC(=S)N1CCOCC1)C12CCC3CC(CC(C3)C1)C2	-9	2	134*	99	96	-4	100
COc1cc(CC(=O)OCc2ccccc2F)cc(OC)c1OC	/	2	101	101	/	/	/
O=C(NCc1cccs1)C1CCC(=O)N(Cc2cccc(C(F)(F)F)c2)C1 (stereo not drawn)	1	2	104	106	/	/	/
Cc1cc(C(=O)COC(=O)Cc2n[nH]c(=O)c3ccccc23)c(C)n1-c1ccc2c(c1)OCO2	-7	2	139*	105	110	6	104
CC(C)C(=O)NNC(=O)CSc1nc(C2CCCCC2)nc2ccccc12	7	2	140*	108	103	3	104
SMILES	Lipid droplet	MEKK2mut PB1 HTS	MEKK3 PB1 HTS	MEKK2 WT-MEK5	MEKK2wt confirm	MEKK2mut confirm	MEKK3-MEK5 inh
CC1CC(C)CN(CC(O)COc2ccc3c(c2)CCC3)C1 (stereo not drawn)	16	1	152*	110	97	-3	98
CCC(Cc1ccccc1)NC(=O)C1CC1 (stereo not drawn)	-3	4	101	102	/	/	/
COc1ccc(OC)c(NC(=S)NCCSc2ccc(C)cc2)c1	-50	1	142*	112	108	7	106
COc1ccc(-c2cc(C#N)nc(N3CCNCC3)n2)cc1	14	57*	84	215*	223*	71*	95
Cc1csc2c(N3CCN(C(=O)c4ccc(C(C)(C)C)cc4)CC3)ncnc12	-24	22	131*	124	109	1	104
Oc1ccc(/C=N/Nc2nc(-c3cccnc3)nc3ccccc23)c(O)c1	-3	4	102	108	/	/	/
COc1ccc(NC(=O)Nc2cc(C)ccc2OC)cc1	-4	0	99	105	/	/	/
C=C(C)CN(CC)C(=O)CCc1nnc(CCCc2ccccc2)o1	-8	10	102	105	/	/	/
COC(=O)n1ccc(C(=O)Nc2ccccc2F)n1	/	-21	3.0*[inhibitor]	3.0*[inhibitor]	103	3	106
COc1cccc2cc(C(N)=O)/c(=N/NC(=O)COc3ccc(Cl)cc3)oc12	-23	1	143*	112	103	-2	100
Cc1cc(C)nc(NC(=NCCc2c[nH]c3ccccc23)NC(=O)Nc2ccc(Cl)cc2)n1	8	1	59*[inhibitor]	111	106	-2	103
Cc1cccc(NC(=S)NCc2ccc3c(c2)cc(C)n3C)c1C	-3	5	78*[inhibitor]	66*[inhibitor]	104	1	103
CSCCCNC(=S)N1CCN(c2ccc(C(C)=O)cc2)CC1	-6	-45	5.0*[inhibitor]	6.0*[inhibitor]	100	-5	99
Cc1cccc(NC(=O)c2ccc(S(=O)(=O)N3CCOCC3)cc2)c1C	10	1	103	99	/	/	/
CCc1nnc(NS(=O)(=O)c2ccc(NCc3cc(Cl)cc(Cl)c3O)cc2)s1	1	7	99	103	/	/	/
COc1ccc(/C=C/C(=O)N2CCN(S(=O)(=O)c3ccccc3)CC2)cc1OC	-3	-3	98	89	/	/	/
CCCCCC(=O)Nc1cccc(C2=NOC3(C2)C[C@H](C(N)=O)N(C(=O)c2ccccc2)C3)c1 (stereo partly drawn)	/	-7	68	104	/	/	/
O=C(CSc1nnc(-c2ccco2)o1)N1c2ccccc2CCc2ccccc21	-4	-11	80*[inhibitor]	85	102	7	101
CCCc1n[nH]c(=S)n1Cc1ccco1	-1	12	103	110	/	/	/
